Measured values: ChEMBL document CHEMBL1140164, “Isosorbide-2-carbamate esters: potent and selective butyrylcholinesterase inhibitors” (J Med Chem, 2008)
Activity calls are given as the source filed them. No cut-off for these calls is given here.

Key:
Cholinesterase [1] = molecular target: T1, Cholinesterase (Homo sapiens, UniProt P06276); assay: Inhibition of human plasma BuchE at 100 uM by Ellman's method; format: cell-free
Summary of the method: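 Ellman assay using human plasma (or purified plasma BuChE) in phosphate buffer pH 8.0 with DTNB (0.5 mM solution); 30 min enzyme–inhibitor preincubation, then BTCI (0.5 mM solution) added and rate read at 405 nm over 5 min. Percent inhibition determined at 100 µM inhibitor; triplicate.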

Cholinesterase [2] = molecular target: T1, Cholinesterase; assay: Inhibition of human plasma BuchE by Ellman's method; format: cell-free
[3] = molecular target: Acetylcholinesterase (Electrophorus electricus) (UniProt O42275); assay: Inhibition of electric eel AchE at 100 uM by Ellman's method
Sequence of Acetylcholinesterase (Electrophorus electricus) (O42275 24-633 limits assumed): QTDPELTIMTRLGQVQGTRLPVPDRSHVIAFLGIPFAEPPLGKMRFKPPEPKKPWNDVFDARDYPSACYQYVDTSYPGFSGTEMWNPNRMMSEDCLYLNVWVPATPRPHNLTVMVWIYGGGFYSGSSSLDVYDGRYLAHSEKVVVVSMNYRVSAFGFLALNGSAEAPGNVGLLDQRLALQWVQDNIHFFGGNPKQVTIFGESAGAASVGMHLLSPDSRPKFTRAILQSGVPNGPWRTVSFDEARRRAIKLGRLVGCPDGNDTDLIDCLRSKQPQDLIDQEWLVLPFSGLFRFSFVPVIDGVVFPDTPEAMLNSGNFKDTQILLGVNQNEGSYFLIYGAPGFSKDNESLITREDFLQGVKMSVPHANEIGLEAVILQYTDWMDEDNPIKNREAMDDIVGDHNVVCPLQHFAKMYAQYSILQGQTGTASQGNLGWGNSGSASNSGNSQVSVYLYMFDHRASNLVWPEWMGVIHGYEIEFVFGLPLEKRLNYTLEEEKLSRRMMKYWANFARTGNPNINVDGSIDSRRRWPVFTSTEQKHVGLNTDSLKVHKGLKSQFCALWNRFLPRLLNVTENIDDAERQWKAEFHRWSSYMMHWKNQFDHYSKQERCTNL
Summary of the method: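 Ellman assay with electric eel AChE and ATCI as substrate, phosphate buffer pH 8.0, DTNB (0.5 mM solution). Enzyme and inhibitor incubated 30 min before substrate addition; absorbance read at 405 nm over 5 min. […] Triplicate.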

Acetylcholinesterase [4] = molecular target: Acetylcholinesterase (Electrophorus electricus, UniProt O42275); assay: Inhibition of electric eel AchE by Ellman's method
Sequence of Acetylcholinesterase (Electrophorus electricus, UniProt O42275) (O42275 whole entry): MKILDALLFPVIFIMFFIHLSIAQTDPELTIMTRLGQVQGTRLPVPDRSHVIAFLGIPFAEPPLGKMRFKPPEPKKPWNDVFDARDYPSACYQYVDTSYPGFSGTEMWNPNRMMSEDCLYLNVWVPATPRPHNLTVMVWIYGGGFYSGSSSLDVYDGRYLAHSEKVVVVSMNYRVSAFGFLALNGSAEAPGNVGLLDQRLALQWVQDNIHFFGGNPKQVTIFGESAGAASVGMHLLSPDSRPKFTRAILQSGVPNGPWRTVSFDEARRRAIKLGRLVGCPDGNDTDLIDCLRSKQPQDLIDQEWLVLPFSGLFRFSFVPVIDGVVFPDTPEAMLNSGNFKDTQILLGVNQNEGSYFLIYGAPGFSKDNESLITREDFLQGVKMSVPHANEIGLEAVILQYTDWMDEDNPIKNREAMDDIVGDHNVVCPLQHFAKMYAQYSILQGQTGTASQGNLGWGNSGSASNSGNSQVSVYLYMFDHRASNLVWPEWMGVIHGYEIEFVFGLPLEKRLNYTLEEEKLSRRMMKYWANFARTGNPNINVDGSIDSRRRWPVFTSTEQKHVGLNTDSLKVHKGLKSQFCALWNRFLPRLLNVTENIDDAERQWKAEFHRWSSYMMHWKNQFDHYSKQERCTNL

[5] = Selectivity ratio of IC50 for electric eel AchE to IC50 for human plasma BuchE
Acetylcholinesterase [6] = molecular target: Acetylcholinesterase (Homo sapiens, UniProt P22303); assay: Inhibition of human erythrocyte AchE by Ellman's method
Sequence of Acetylcholinesterase (Homo sapiens, UniProt P22303) (P22303 whole entry): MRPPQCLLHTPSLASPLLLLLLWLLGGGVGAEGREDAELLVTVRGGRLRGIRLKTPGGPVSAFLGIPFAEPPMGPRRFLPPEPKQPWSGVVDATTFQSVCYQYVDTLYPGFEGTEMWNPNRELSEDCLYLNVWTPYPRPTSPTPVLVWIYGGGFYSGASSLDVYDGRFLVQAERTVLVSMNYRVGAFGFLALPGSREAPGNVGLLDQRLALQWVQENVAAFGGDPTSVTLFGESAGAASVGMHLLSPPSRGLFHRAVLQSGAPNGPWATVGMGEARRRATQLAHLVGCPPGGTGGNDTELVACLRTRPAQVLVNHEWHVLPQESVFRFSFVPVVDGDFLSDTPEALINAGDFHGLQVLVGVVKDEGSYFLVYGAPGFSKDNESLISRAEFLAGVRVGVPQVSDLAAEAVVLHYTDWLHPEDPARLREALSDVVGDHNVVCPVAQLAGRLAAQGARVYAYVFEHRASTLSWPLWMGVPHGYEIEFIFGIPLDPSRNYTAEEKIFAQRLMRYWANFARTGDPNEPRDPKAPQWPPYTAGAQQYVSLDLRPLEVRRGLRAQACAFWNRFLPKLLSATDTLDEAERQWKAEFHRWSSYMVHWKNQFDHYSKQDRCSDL

Homo sapiens = species on record: Homo sapiens; assay: Selectivity ratio of IC50 for human erythrocyte AchE to IC50 for human plasma BuchE
Cholinesterase [7] = molecular target: T1, Cholinesterase; assay: Inhibition of human plasma BuchE using variable substrate levels by carbamylation assay; format: cell-free
Summary of the method: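 Time-course carbamylation with purified human plasma BuChE (1.2 × 10^-3 mg/mL), fixed inhibitor concentration, substrate varied 0.5-10 mM; preincubation sampled at 0-60 min intervals, then DTNB 0.3 mM plus substrate added and read at 412 nm for 5 min. Data plotted as ln E/E_T versus time.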

Cholinesterase [8] = molecular target: T1, Cholinesterase; assay: Inhibition of human plasma BuchE in presence of edrophonium by carbamylation assay; format: cell-free
Summary of the method: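 Carbamylation time course with purified human plasma BuChE (1.2 × 10^-3 mg/mL) and inhibitor at 1 mM in the presence of 5 mM edrophonium; activity sampled over 60 min preincubation, measured with DTNB 0.3 mM and substrate at 412 nm for 5 min.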

Plasma = assay: Stability in 50% human plasma assessed as drug hydrolysis at 10 to 100 uM by HPLC; format: ADME, cell-free
Summary of the method: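 Pooled citrated human venous plasma diluted with pH 7.4 phosphate buffer to 50%, showing normal adult BuChE activity. Compound added in acetonitrile and incubated at 37 °C. Aliquots taken at intervals, quenched in 2% ZnSO4·7H2O in MeCN-H2O (1:1) plus acetonitrile, vortexed and centrifuged. Supernatant analysed by reversed-phase HPLC with a gradient of pH 2.5 phosphate buffer:acetonitrile, 50:50 to 20:80 over 20 min.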

Cholinesterase [9] = molecular target: T1, Cholinesterase; assay: Inhibition of human plasma BuchE after 60 mins by carbamylation assay; format: cell-free
Summary of the method: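 Purified human plasma BuChE (1.2 × 10^-3 mg/mL) preincubated with inhibitor in buffer in a cuvette for up to 60 min, readings at 0, 5, 10, 20, 30, 40, 50, 60 min; DTNB 0.3 mM and substrate then added, reaction followed at 412 nm for 5 min.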

T1 sequence (P06276 whole entry): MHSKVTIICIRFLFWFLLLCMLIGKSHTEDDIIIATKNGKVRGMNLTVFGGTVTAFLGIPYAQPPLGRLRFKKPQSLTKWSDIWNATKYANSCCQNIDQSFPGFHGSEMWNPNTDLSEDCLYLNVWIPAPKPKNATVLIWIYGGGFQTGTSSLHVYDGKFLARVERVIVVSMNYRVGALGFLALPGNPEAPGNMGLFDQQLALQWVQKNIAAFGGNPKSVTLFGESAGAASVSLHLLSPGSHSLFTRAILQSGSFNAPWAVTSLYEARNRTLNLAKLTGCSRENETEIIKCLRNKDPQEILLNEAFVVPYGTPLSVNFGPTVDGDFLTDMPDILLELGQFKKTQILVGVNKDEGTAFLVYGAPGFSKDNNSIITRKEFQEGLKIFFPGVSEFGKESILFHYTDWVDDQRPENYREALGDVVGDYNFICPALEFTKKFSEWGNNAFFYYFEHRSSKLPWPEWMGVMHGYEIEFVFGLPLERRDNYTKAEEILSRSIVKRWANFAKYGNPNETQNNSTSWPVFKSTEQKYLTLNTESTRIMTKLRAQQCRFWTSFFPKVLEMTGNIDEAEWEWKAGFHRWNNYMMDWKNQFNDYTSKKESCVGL

Compound	inhibition (Cholinesterase [1]) [%]	IC50 (Cholinesterase [2]) [µM]	inhibition [3] [%]	IC50 (Acetylcholinesterase [4]) [µM]	Ratio IC50 [5]	other results
O=C(NCc1ccccc1)O[C@H]1CO[C@H]2[C@@H]1OC[C@H]2OC(=O)C1CCCC1	99	0.006	88	56.3	9380	–
C=CC[N+](C)(C)c1ccc(CCC(=O)CCc2ccc([N+](C)(C)CC=C)cc2)cc1	–	–	–	0.063	–	–
O=C(Nc1ccc(Cl)c(Cl)c1)O[C@H]1CO[C@H]2[C@@H]1OC[C@H]2O[N+](=O)[O-]	28	–	78	9.9	–	–
CS(=O)(=O)OC(=O)O[C@@H]1CO[C@H]2[C@@H]1OC[C@@H]2OC(=O)NCc1ccccc1	9.8	–	3	–	–	–
CCCNC(=O)O[C@H]1CO[C@H]2[C@@H]1OC[C@H]2O[N+](=O)[O-]	93	0.639	1	1520	2380	–
O=C(NCc1ccccc1)O[C@H]1CO[C@H]2[C@@H]1OC[C@H]2OC(=O)c1ccc2ccccc2c1	100	0.032	80	43.4	1370	–
CCCCCCc1ccc(C(=O)O[C@@H]2CO[C@H]3[C@@H]2OC[C@@H]3OC(=O)NCc2ccccc2)cc1	–	2.8	–	–	–	–
CC(C)NP(=O)(NC(C)C)OP(=O)(NC(C)C)NC(C)C [TETRAISOPROPYL PYROPHOSPHORAMIDE]	–	–	–	2.5	–	–
O=C(NCc1ccccc1)O[C@H]1CO[C@H]2[C@@H]1OC[C@H]2OC(=O)C1CC1	97	0.334	55	–	300	–
CNC(=O)O[C@H]1CO[C@H]2[C@@H]1OC[C@H]2O[N+](=O)[O-]	82	5.1	67	17.2	–	–
O=C(NCc1ccccc1)O[C@H]1CO[C@H]2[C@@H]1OC[C@H]2O	95	3.7	15	–	> 27	–
O=C(Nc1ccccc1Cl)O[C@H]1CO[C@H]2[C@@H]1OC[C@H]2O[N+](=O)[O-]	11	–	24	–	–	–
O=C(Nc1ccccc1)O[C@H]1CO[C@H]2[C@@H]1OC[C@H]2O[N+](=O)[O-]	37	–	23	–	–	–
CCC(=O)O[C@@H]1CO[C@H]2[C@@H]1OC[C@@H]2OC(=O)NCc1ccccc1	97	0.98	5	–	> 100	–
CNC(=O)O[C@H]1CO[C@H]2[C@@H]1OC[C@H]2OC(=O)c1ccccc1	93	0.669	54	–	150	–
CCCCNC(=O)O[C@H]1CO[C@H]2[C@@H]1OC[C@H]2O[N+](=O)[O-]	92	0.894	32	1440	1610	–
O=C(NCc1ccccc1)O[C@H]1CO[C@H]2[C@@H]1OC[C@H]2OC(=O)OS(=O)(=O)C(F)(F)F	–	0.359	–	–	–	–

Compound	inhibition (Cholinesterase [1]) [%]	IC50 (Cholinesterase [2]) [µM]	inhibition [3] [%]	IC50 (Acetylcholinesterase [4]) [µM]	Ratio IC50 [5]	other results
CC(=O)O[C@@H]1CO[C@H]2[C@@H]1OC[C@@H]2OC(=O)NCc1ccccc1	97	4.1	12	–	> 25	–
O=C(Nc1ccc(Cl)c(Cl)c1)O[C@H]1CO[C@H]2[C@@H]1OC[C@H]2OC(=O)c1ccccc1	38	–	70	–	–	–
O=C(NCc1ccccc1)O[C@H]1CO[C@H]2[C@@H]1OC[C@H]2OC(=O)c1cccc2ccccc12	99	0.028	86	37.6	1340	–
O=C(Nc1cccc(Cl)c1)O[C@H]1CO[C@H]2[C@@H]1OC[C@H]2O[N+](=O)[O-]	11	–	24	–	–	–
O=C(NCc1ccccc1)O[C@H]1CO[C@H]2[C@@H]1OC[C@H]2OC(=O)c1cccnc1	99	0.057	33	–	1750	–
CCNC(=O)O[C@H]1CO[C@H]2[C@@H]1OC[C@H]2O[N+](=O)[O-]	73	3.9	1	–	–	–
O=C(NCc1ccccc1)O[C@H]1CO[C@H]2[C@@H]1OC[C@H]2OC(=O)c1ccncc1	97	0.088	24	–	–	–
O=C(Nc1cccc(C(F)(F)F)c1)O[C@H]1CO[C@H]2[C@@H]1OC[C@H]2O[N+](=O)[O-]	10	–	12	–	–	–
O=C(NCc1ccccc1)O[C@H]1CO[C@H]2[C@@H]1OC[C@H]2OC(=O)c1ccccc1	99	0.0043	21	273	63300	IC50 (Acetylcholinesterase [6]): 221 µM; Ratio IC50 (Homo sapiens): 51000; Activity (Cholinesterase [7]): Dose-dependent effect; Activity (Cholinesterase [8]): inactive; Stability (Plasma): Stable
Cc1ccc(S(=O)(=O)C(=O)O[C@@H]2CO[C@H]3[C@@H]2OC[C@@H]3OC(=O)NCc2ccccc2)cc1	25	–	66	–	–	–
O=C(/C=C/c1ccccc1)O[C@@H]1CO[C@H]2[C@@H]1OC[C@@H]2OC(=O)NCc1ccccc1	96	0.137	82	55.9	729	–
CCC(C)NC(=O)O[C@H]1CO[C@H]2[C@@H]1OC[C@H]2OC(=O)c1ccccc1 (some centres not stated)	99	0.072	31	–	1390	–
O=C(/C=C/c1ccc(O)cc1)O[C@@H]1CO[C@H]2[C@@H]1OC[C@@H]2OC(=O)NCc1ccccc1	100	0.073	81	60.4	821	–
O=C(NC1CCCCC1)O[C@H]1CO[C@H]2[C@@H]1OC[C@H]2O[N+](=O)[O-]	99	2.5	30	–	> 40	–
CCCCC(=O)O[C@@H]1CO[C@H]2[C@@H]1OC[C@@H]2OC(=O)NCc1ccccc1	95	0.7	4	–	> 142	–
O=C(NCc1ccccc1)O[C@H]1CO[C@H]2[C@@H]1OC[C@H]2OC(=O)c1ccc(-c2ccccc2)cc1	99	0.012	89	51.6	4190	–
O=C(NCc1ccccc1)O[C@H]1CO[C@H]2[C@@H]1OC[C@H]2O[N+](=O)[O-]	96	0.051	35	–	> 2000	IC50 (Cholinesterase [9]): 0.0036 µM
